{"source": "PubChem BioAssay AID651950", "about": "(The Scripps Research Institute Molecular Screening Center, 2012)", "test": "Hsp70 transcriptional activators, SAR follow-up, cell-based, HeLa, Hsp70 promoter luciferase, luminescence (AID 651950)", "settings": "HeLa hsp70.1pr-luc reporter; at 99 µM (top of the series)", "outline": "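detection: luciferase luminescence; read-out: % activation relative to DMSO and MG132 controls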", "note": "Unmarked numbers belong to inactive results. Active and inactive are the calls of the source. How the calls were made is not given here.", "data": [{"smiles": "O=C1/C(=C/c2ccncc2)CCC/C1=C\\c1ccncc1", "values": [{"measurement": "activation", "value": "-1.1% (active)"}]}, {"smiles": "O=[N+]([O-])c1c(Nc2ccc(Cl)cc2)cc(Cl)c2nonc12", "values": [{"measurement": "activation", "value": "-0.9% (active)"}]}, {"smiles": "COc1cccc(N2C(=O)NC(=O)/C(=C/C=C/c3ccccc3[N+](=O)[O-])C2=O)c1", "values": [{"measurement": "activation", "value": -1.6, "unit": "%"}]}, {"smiles": "O=C1NC(=O)N(c2cccc(Br)c2)C(=O)/C1=C/C=C/c1ccccc1", "values": [{"measurement": "activation", "value": "-0.8% (active)"}]}, {"smiles": "O=c1c([N+](=O)[O-])c(Cl)c2ccccc2n1Cc1ccccc1", "values": [{"measurement": "activation", "value": -0.4, "unit": "%"}]}, {"smiles": "O=C1NC(=O)N(c2cccc(Cl)c2)C(=O)/C1=C\\C=C\\c1ccccc1", "values": [{"measurement": "activation", "value": "-0.7% (active)"}]}, {"smiles": "COc1cc(C(=O)/C(=C/c2cccnc2)c2nc3ccccc3o2)cc(OC)c1OC", "values": [{"measurement": "activation", "value": -1.5, "unit": "%"}]}]}
